This note sets out measurements from ChEMBL document CHEMBL1122932, “Metabolism of phencyclidine. The role of the carbinolamine intermediate in the formation of lactam and amino acid metabolites of nitrogen heterocycles” (J Med Chem, 1985).

Holding throughout (format): ADME
The species named for series [1] is Mus musculus. In words: In vitro level of metabolite in mice liver microsomes at 0 hours; ND is Not Detected (< 8 ug/vessel). Summed up:
(§1)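 Time-zero control: the reaction was stopped right after phencyclidine was added to the mouse (male ICR) liver 12500g supernatant plus NADP-regenerating cofactor mix. Metabolites were quantified by GLC or HPLC with internal standards (N-benzylphenylalanine or ketamine), using calibration curves from spiked microsomal mixtures.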
On the technique in general: Microsomes from liver hold many membrane-bound enzymes, among them those of drug oxidation.

For series [2], the species on record is Mus musculus. As to the kind of experiment: In vitro level of metabolite in mice liver microsomes at 1 hour; ND is Not Detected (< 8 ug/vessel). An outline of the steps: (§2)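 12500g liver supernatant from 10 male ICR mice (homogenized in ice-cold pH 7.4 Tris with 0.15 M KCl; stored -70 °C, used within 15 h). Incubated with phencyclidine and NADP/glucose 6-phosphate/nicotinamide/MgSO4 cofactor at 37 °C, 120 osc/min, 100% O2. Metabolites measured by GLC (N-benzylphenylalanine internal standard, nitrogen detector) or HPLC (ketamine internal standard), calibrated by spiking microsomal blanks.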

Series [3] is filed under the species Mus musculus. In words: In vitro level of metabolite in mice liver microsomes at 2 hours; ND is Not Detected (< 8 ug/vessel). An outline of the steps:
as §2

For series [4], the species on record is Mus musculus. In words: In vitro level of metabolite in mice liver microsomes at 3 hours (heat inactivated control); ND is Not Detected (< 8 ug/vessel). An outline of the steps: (§3)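 Control in which mouse (male ICR) liver 12500g supernatant was heat-inactivated before phencyclidine and cofactors were added. It was then incubated at 37 °C under 100% O2 with shaking alongside the test samples. Metabolites were quantified by GLC or HPLC against internal standards (N-benzylphenylalanine or ketamine), calibrated by spiking.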

The species named for series [5] is Mus musculus. As to the kind of experiment: In vitro level of metabolite in mice liver microsomes at 3 hours; ND is Not Detected (< 8 ug/vessel). Summed up: as §2
Series [6] is filed under the species Mus musculus. In words: In vitro level of metabolite in mice liver microsomes at 1 hour. Summed up:
as §2

Series [7] is filed under the species Mus musculus. As to the kind of experiment: In vitro level of metabolite in mice liver microsomes at 2 hours. An outline of the steps:
as §2

For series [8], the species on record is Mus musculus. As to the kind of experiment: In vitro level of metabolite in mice liver microsomes at 3 hours (heat inactivated control); ND is Not Detected (< 8 ug/ vessel). An outline of the steps: as §3
For series [9], the species on record is Mus musculus. In words: In vitro level of metabolite in mice liver microsomes at 3 hours. An outline of the steps: as §2
The species named for series [10] is Mus musculus. In words: In vitro level of metabolite in mice liver microsomes at 0 hours; ND is […] (< 2 ug/vessel). Summed up: as §1
The species entered for series [11] is Mus musculus. As to the kind of experiment: In vitro level of metabolite in mice liver microsomes at 3 hours (heat inactivated control); ND is Not Detected (< 2 ug/vessel). An outline of the steps: as §3

On to `O=C1CCCCN1C1(c2ccccc2)CCCCC1`, for which the Metabolite levels result in the series listed under Mus musculus [1], in the series listed under Mus musculus [2], in the series listed under Mus musculus [3], in the series listed under Mus musculus [4] and in the series listed under Mus musculus [5] was “Not detected” in each case.
`Cl.O=C(O)CCCCNC1(c2ccccc2)CCCCC1`: the Metabolite levels entry in the series listed under Mus musculus [1] is “Not detected”; in the series listed under Mus musculus [6], 110 µg; in the series listed under Mus musculus [7], 123 µg; in the series listed under Mus musculus [8], “Not detected”; in the series listed under Mus musculus [9], 135 µg.
On to `OCCCCCNC1(c2ccccc2)CCCCC1`, for which the Metabolite levels entry is “Not detected” in the series filed under Mus musculus [10]; 2.8 µg in the series listed under Mus musculus [6]; 2.4 µg in the series listed under Mus musculus [7]; “Not detected” in the series listed under Mus musculus [11]; 1.4 µg in the series filed under Mus musculus [9].
Regarding `OC1CCN(C2(c3ccccc3)CCCCC2)CC1`, the Metabolite levels was 9.3 µg in the series filed under Mus musculus [6], 9.2 µg in the series listed under Mus musculus [7] and 10.3 µg in the series filed under Mus musculus [9].
